PMC6045484 (ACS Omega, 2018)
≈ marks a conversion by molar mass, not a printed value.

Experiments:
SA (ATCC29213) = assay: in vitro antibacterial activity; format: cell-based; details: Staphylococcus aureus; highest test concentration 20 μg/mL
Summary of the method: (§1)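 Test compound serially diluted in 20% DMSO/saline and plated in duplicate, up to 20 μg/mL. Inoculum in cation-adjusted Mueller–Hinton broth, pH 7.3, set by OD630 to 5 × 10^5 CFU/mL. Incubated 16–20 h at 35 °C; 530 nm read before and after. IC50 is 50% growth inhibition; MIC is no detectable growth. MBC from clear wells subcultured on agar. Ciprofloxacin control.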

C. neoformans ATCC90113 = assay: in vitro antifungal activity; format: cell-based, Cryptococcus neoformans
Summary of the method: (§2)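 Modified NCCLS broth method in Sabouraud dextrose. Inoculum set by OD630 to 1.5 × 10^3 CFU/mL. Test compound serially diluted in 20% DMSO/saline, duplicate wells, up to 20 μg/mL. Incubated 70–74 h at 35 °C; 530 nm read before and after. IC50 is 50% growth inhibition; MIC is no detectable growth. MFC from clear wells subcultured on agar. Amphotericin B control.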

MRSA (ATCC33591) = assay: in vitro antibacterial activity; format: cell-based, methicillin-resistant Staphylococcus aureus; details: methicillin-resistant S. aureus; highest test concentration 20 μg/mL
Summary of the method: as §1

A. fumigatus ATCC 90906 = assay: in vitro antifungal activity; format: cell-based, Aspergillus fumigatus
Summary of the method: as §2

P. falciparum (W2) = assay: in vitro antimalarial activity, plasmodial LDH; format: cell-based, Plasmodium falciparum; details: CQ-resistant W2 strain, 72 h
Summary of the method: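 P. falciparum-infected erythrocytes (2% parasitemia, 2% hematocrit) in RPMI 1640 with 10% human serum and 60 μg/mL amikacin. Exposed to test compound dilutions for 72 h at 37 °C under 90% N2/5% O2/5% CO2. LDH measured with Malstat reagent (30 min, room temperature), then NBT/PES for 1 h in the dark, stopped with 5% acetic acid, read at 650 nm. IC50 from dose-response curves.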

P. falciparum (D6) = assay: in vitro antimalarial activity, plasmodial LDH; format: cell-based, Plasmodium falciparum; details: CQ-sensitive D6 strain, 72 h
[1] = system: M. intracellulare (ATCC23068); assay: in vitro antibacterial activity, modified alamarBlue procedure; format: cell-based, Mycobacterium intracellulare; details: highest test concentration 20 μg/mL
Summary of the method: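 Modified alamarBlue microplate method. Test compound serially diluted in 20% DMSO/saline, duplicate wells, up to 20 μg/mL. Inoculum 2.0 × 10^6 CFU/mL in Middlebrook 7H9 with OADC, pH 7.3, containing 5% alamarBlue. Incubated 70–74 h at 37 °C, 10% CO2; fluorescence 544ex/590em read before and after. MIC: no blue-to-pink change. MBC by subculturing blue wells on agar. Ciprofloxacin control.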

[2] = system: L. donovani promastigotes; assay: in vitro antileishmanial activity, alamarBlue assay; format: cell-based, Leishmania donovani; details: promastigotes, 48 h
C. glabrata ATCC90030 = assay: in vitro antifungal activity; format: cell-based, Candida glabrata
Summary of the method: as §2

[3] = system: SK-MEL, KB, BT-549, SK-OV-3, VERO and LLC-PK1 cells; assay: cytotoxicity, neutral red uptake assay; format: cell-based, mammalian; details: highest test concentration 4760 ng/mL
Summary of the method: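 Cells seeded at 25 000/well and allowed 24 h to reach confluence. Test compound was then added and incubated 48 h. Viable cells were counted by a modified neutral red uptake method. The panel was four human cancer lines and two noncancerous mammalian kidney lines. Doxorubicin served as positive control and DMSO as negative control.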

C. albicans ATCC90028 = assay: in vitro antifungal activity; format: cell-based, Candida albicans
Summary of the method: as §2

C. krusei ATCC6258 = assay: in vitro antifungal activity; format: cell-based, Candida krusei
Summary of the method: as §2

Row | SMILES | IC50 (concentration that affords 50% growth inhibition), SA (SA (ATCC29213)) | MBC (minimum bactericidal concentration), SA (SA (ATCC29213)) | MIC, SA (SA (ATCC29213)) | C. neoformans IC50 (C. neoformans ATCC90113) [µg/mL] | C. neoformans MFC (C. neoformans ATCC90113) [µg/mL] | C. neoformans MIC (C. neoformans ATCC90113) [µg/mL] | IC50 (concentration that affords 50% growth inhibition), MRSA (MRSA (ATCC33591)) | MBC (minimum bactericidal concentration), MRSA (MRSA (ATCC33591)) | MIC, MRSA (MRSA (ATCC33591)) | A. fumigatus IC50 (A. fumigatus ATCC 90906) | A. fumigatus MFC (A. fumigatus ATCC 90906) | A. fumigatus MIC (A. fumigatus ATCC 90906) | P. falciparum (W2) IC50 (P. falciparum (W2)) | P. falciparum (D6) IC50 (P. falciparum (D6)) | IC50 (concentration that affords 50% growth inhibition), M. intracellulare [1] [µg/mL] | MBC (minimum bactericidal concentration), M. intracellulare [1] [µg/mL] | MIC, M. intracellulare [1] [µg/mL] | L. donovani IC50 [2] [µg/mL] | L. donovani IC90 [2] [µg/mL] | C. glabrata IC50 (C. glabrata ATCC90030) | other results
1 | CCCCCCOc1c(OC)cc(NC(C)CCCNC(=O)C2CCCN2)c2nc(C(C)(C)C)ccc12 (stereo not drawn) [compound 103, N-(4-(2-tert-Butyl-5-(hexyloxy)-6-methoxyquinolin-8-lamino)pentyl)pyrrolidine-2-carboxamide] | 2.89 µg/mL (≈ 5.64 µM) | 10.00 µg/mL (≈ 19.5 µM) | 5.00 µg/mL (≈ 9.75 µM) | 1.49 | 2.50 | 2.50 | 2.64 µg/mL (≈ 5.15 µM) | 20.00 µg/mL (≈ 39 µM) | 5.00 µg/mL (≈ 9.75 µM) | NA (NA, no activity at the highest test concentration of 20 μg/mL) | NA (NA, no activity at the highest test concentration of 20 μg/mL) | NA (NA, no activity at the highest test concentration of 20 μg/mL) | 2700 ng/mL | 4000 ng/mL | 5.94 (≈ 11.6 µM) | 10.00 (≈ 19.5 µM) | 10.00 (≈ 19.5 µM) | 4.0 | 6.8 | 8.91 µg/mL | C. glabrata MFC (C. glabrata ATCC90030): 10.00 µg/mL; C. glabrata MIC (C. glabrata ATCC90030): 10.00 µg/mL; cytotoxicity CTX [3]: NC (NC, not cytotoxic up to 4760 ng/mL (4.76 μg/mL)); C. albicans IC50 (C. albicans ATCC90028): 11.54 µg/mL; C. albicans MFC (C. albicans ATCC90028): 20.00 µg/mL; C. albicans MIC (C. albicans ATCC90028): 20.00 µg/mL; C. krusei IC50 (C. krusei ATCC6258): 8.76 µg/mL; C. krusei MFC (C. krusei ATCC6258): 10.00 µg/mL; C. krusei MIC (C. krusei ATCC6258): 10.00 µg/mL
2 | CCCCCCCOc1c(OC)cc(NC(C)CCCNC(=O)C2CCCN2)c2nc(C(C)(C)C)ccc12 (stereo not drawn) [compound 113, N-(4-(2-tert-Butyl-5-(heptyloxy)-6-methoxyquinolin-8-lamino)pentyl)pyrrolidine-2-carboxamide] | 3.52 µg/mL (≈ 6.68 µM) | 10.00 µg/mL (≈ 19 µM) | 10.00 µg/mL (≈ 19 µM) | 2.93 | 5.00 | 5.00 | 3.16 µg/mL (≈ 6 µM) | 20.00 µg/mL (≈ 38 µM) | 5.00 µg/mL (≈ 9.49 µM) | NA (NA, no activity at the highest test concentration of 20 μg/mL) | NA (NA, no activity at the highest test concentration of 20 μg/mL) | NA (NA, no activity at the highest test concentration of 20 μg/mL) | 1500 ng/mL | 2400 ng/mL | 16.67 (≈ 31.6 µM) | 20.00 (≈ 38 µM) | 20.00 (≈ 38 µM) | 3.8 | 7 | NA (NA, no activity at the highest test concentration of 20 μg/mL) | C. glabrata MFC (C. glabrata ATCC90030): NA (NA, no activity at the highest test concentration of 20 μg/mL); C. glabrata MIC (C. glabrata ATCC90030): NA (NA, no activity at the highest test concentration of 20 μg/mL); cytotoxicity CTX [3]: NC (NC, not cytotoxic up to 4760 ng/mL (4.76 μg/mL)); C. albicans IC50 (C. albicans ATCC90028): NA (NA, no activity at the highest test concentration of 20 μg/mL); C. albicans MFC (C. albicans ATCC90028): NA (NA, no activity at the highest test concentration of 20 μg/mL); C. albicans MIC (C. albicans ATCC90028): NA (NA, no activity at the highest test concentration of 20 μg/mL); C. krusei IC50 (C. krusei ATCC6258): NA (NA, no activity at the highest test concentration of 20 μg/mL); C. krusei MFC (C. krusei ATCC6258): NA (NA, no activity at the highest test concentration of 20 μg/mL); C. krusei MIC (C. krusei ATCC6258): NA (NA, no activity at the highest test concentration of 20 μg/mL)
3 | CCCCCCCCOc1c(OC)cc(NC(C)CCCNC(=O)C(N)CCCN)c2nc(C(C)(C)C)ccc12 (stereo not drawn) [compound 118, 2,5-Diamino-N-(4-(2-tert-butyl-6-methoxy-5-(octyloxy)quinolin-8-lamino)pentyl)-pentanamide] | NA (NA, no activity at the highest test concentration of 20 μg/mL) | NA (NA, no activity at the highest test concentration of 20 μg/mL) | NA (NA, no activity at the highest test concentration of 20 μg/mL) | 4.93 | >20 | >20 | NA (NA, no activity at the highest test concentration of 20 μg/mL) | NA (NA, no activity at the highest test concentration of 20 μg/mL) | NA (NA, no activity at the highest test concentration of 20 μg/mL) | NA (NA, no activity at the highest test concentration of 20 μg/mL) | NA (NA, no activity at the highest test concentration of 20 μg/mL) | NA (NA, no activity at the highest test concentration of 20 μg/mL) | NA (NA, not active) | NA (NA, not active) | 7.71 (≈ 13.8 µM) | >20 | >20 | 26.61 | 37.9 | 8.05 µg/mL | C. glabrata MFC (C. glabrata ATCC90030): >20 µg/mL; C. glabrata MIC (C. glabrata ATCC90030): >20 µg/mL; cytotoxicity CTX [3]: NC (NC, not cytotoxic up to 4760 ng/mL (4.76 μg/mL)); C. albicans IC50 (C. albicans ATCC90028): 19.95 µg/mL; C. albicans MFC (C. albicans ATCC90028): >20 µg/mL; C. albicans MIC (C. albicans ATCC90028): >20 µg/mL; C. krusei IC50 (C. krusei ATCC6258): 15.36 µg/mL; C. krusei MFC (C. krusei ATCC6258): >20 µg/mL; C. krusei MIC (C. krusei ATCC6258): >20 µg/mL
